For data set [1], the system named is Aorta. In words: Vasodilatory activity in Wistar rat thoracic aorta assessed as relaxation of L-phenylephrine-induced contraction after 120 mins. Format: functional, tissue-based. As to conditions: for EC50: 2 h.
The test system of data set [2] is Aorta. In words: Vasodilatory activity in Wistar rat thoracic aorta assessed as relaxation of L-phenylephrine-induced contraction after 120 mins in presence of 1 uM sGC inhibitor ODQ. It is filed as functional, tissue-based. The following applies: for EC50: 2 h.
Data set [3] in a line: Induction of glucose-stimulated insulin release from rat INS-1E cells at 100 uM after 1 hr by coated charcoal immunoassay in presence of 2 mM glucose relative to control. Format: functional. Summed up:
(§1)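 INS-1E cells at passages 54–65 were kept in RPMI 1640 with 10% heat-inactivated FCS, pyruvate, 2-mercaptoethanol, glutamine and HEPES, and were seeded at 4 x 10^4 cells/cm2. After 48 h they were preincubated 1 h at 37 °C in KRBH with 0.5% BSA and 1 or 2 mM glucose. They were then exposed 1 h at 37 °C to glucose ± compound (100 or 200 µM). Secreted insulin was measured by RIA against a rat insulin standard. Data are mean ± SEM.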

Data set [4] in a line: Induction of nitrite production in rat INS-1E cells assessed per well at 200 uM after 2 hrs by Griess method in presence of 2 mM glucose. Format: functional. (The Griess reaction detects nitrite, a stable product of nitric oxide.)
The nature of data set [5]: Induction of NO release in phosphate buffered saline of pH 7.4 after 1 hr by Griess assay in presence of 5 mM L-cysteine. It is filed as physicochemical. As to conditions: buffer, pH 7.4, 1 h.
Data set [6] is described as follows: Induction of glucose-stimulated insulin release from rat INS-1E cells at 200 uM after 1 hr by coated charcoal immunoassay in presence of 11 mM glucose. Format: functional. Summed up: as §1
Data set [7] in a line: Antiaggregatory activity in human platelet-rich plasma assessed as inhibition of collagen-induced aggregation at 300 uM pretreated 10 mins before addition of stimulus measured after 10 mins. It is filed as functional. The gist of the method: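 Collagen-triggered aggregation in human platelet-rich plasma, by a method described in earlier work. Inhibition is taken relative to control samples. IC50 is obtained by nonlinear regression where it can be calculated. Otherwise percent inhibition is reported at the top concentration tried, 300 µM.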

The nature of data set [8]: (§2) Induction of glucose-stimulated insulin release from rat INS-1E cells at 200 uM after 1 hr by coated charcoal immunoassay in presence of 2 mM glucose. Format: functional. The gist of the method: as §1
A short description of data set [9]: Induction of glucose-stimulated insulin release from rat INS-1E cells at 200 uM after 1 hr by coated charcoal immunoassay in presence of 5.6 mM glucose. It is filed as functional. The gist of the method: as §1
Data set [10] can be described thus: Induction of glucose-stimulated insulin release from rat INS-1E cells at 200 uM after 1 hr by coated charcoal immunoassay in presence of 2 mM glucose relative to control. It is filed as functional. Summed up:
as §1

Data set [11] deals with INS-1E. In words: Induction of glucose-stimulated insulin release from rat INS-1E cells at 200 uM after 1 hr by coated charcoal immunoassay in presence of up to 4 mM glucose. It is filed as functional, cell-based. Summed up: as §1
Data set [12] relates to INS-1E. The data set is described as §2. It is filed as functional. The gist of the method: as §1
Data set [13] is described as follows: Induction of NO release in phosphate buffered saline of pH 7.4 after 1 hr by Griess assay in presence of 0.5 mM L-cysteine. Format: physicochemical. The following applies: buffer, pH 7.4, 1 h.
A short description of data set [14]: Antiaggregatory activity in human platelet-rich plasma assessed as inhibition of collagen-induced aggregation pretreated 10 mins before addition of stimulus measured after 10 mins in presence of 50 uM ODQ. It is filed as functional.
The subject of a further data set is liver (rat). Nature of the data set: Induction of nitric oxide release from Wistar rat liver homogenate at 200 uM after 45 mins by Griess method.

The source made the active and inactive calls. No cut-off for these calls is given here.

Regarding `CCCCNC(=O)NS(=O)(=O)c1ccc(OCc2no[n+]([O-])c2C(N)=O)cc1`, the Activity result in the data set with Aorta [1] is “Dose-dependent effect”; in data set [3], 1.46%; in data set [4], 3.47 nmol; in data set [5], 9.1%; in data set [6] it was 4.92%; in [8], 2.12%. For the same molecule, the Activity in data set [9] is recorded as 4.19%; in [10], 1.94%. Further, the EC50 turned out to be 740 nM with Aorta [1] and 57000 nM in the data set with Aorta [2]. Also, in data set [7], the inhibition at 300 µM was determined as 5.2%.

Consider `CCCCNC(=O)NS(=O)(=O)c1ccc(OCc2no[n+]([O-])c2-c2ccccc2)cc1`, for which the outcome in the data set on INS-1E [11] was Active. Besides, the Activity entry in the data set with Aorta [1] was “Dose-dependent effect”; in data set [3] it was 1.83%; in data set [4], 7.03 nmol; in data set [5], below 1%; in [10], 2.41%. The concentration for a half-maximal effect (EC50) with Aorta [1] was 2400 nM; with Aorta [2], above 100000 nM. In addition, in data set [7], the inhibition at 300 µM is 13%.

For the molecule `NC(=O)c1c(COc2ccccc2)no[n+]1[O-]`, in the data set on INS-1E [12], the result was inactive.

Take `O=[N+]([O-])OCCCOc1ccccc1`: the outcome in the data set with INS-1E [12] was inactive.

In the case of `CCCCNC(=O)NS(=O)(=O)c1ccc(Oc2no[n+]([O-])c2S(=O)(=O)c2ccccc2)cc1`, in the data set on INS-1E [11], the outcome was Active. For the same molecule, the Activity entry with Aorta [1] is “Dose-dependent effect”; in [3], 3.06%; in data set [4], 22.68 nmol; in data set [13] it was 32.1%; in data set [10] it was 4.33%. Moreover, the EC50 in the data set with Aorta [1] is 2.4 nM; in the data set on Aorta [2], 220 nM. Also, in data set [14], the IC50 worked out at 34000 nM.

Take `O=[N+]([O-])OCC(COc1ccccc1)O[N+](=O)[O-]` (stereo not drawn): in the data set on INS-1E [12], the result was inactive.

For the molecule `CCCCNC(=O)NS(=O)(=O)c1ccc(OCCCO[N+](=O)[O-])cc1`, the Activity entry in the data set with Aorta [1] is “Dose-dependent effect”; in [3], 1.86%; in data set [4], 3.88 nmol; in [5], below 1%; in [6] it was 5.79%; in data set [8] it was 2.18%. For the same molecule, the Activity in data set [9] was determined as 4.62%; in data set [10] it was 2.38%. In addition, the half-maximal effective concentration (EC50) is 1600 nM in the data set on Aorta [1] and above 100000 nM with Aorta [2]. Further, the inhibition at 300 µM in data set [7] is 1.1%. Moreover, the result in the data set with liver (rat) was Active.

On to `CCCCNC(=O)NS(=O)(=O)c1ccc(OCc2no[n+]([O-])c2C#N)cc1`, for which, in the data set on INS-1E [11], the result was Active. Also, the figures for the Activity entry (in the data set with Aorta [1]; in data set [4]; in data set [13]) were “Dose-dependent effect”, 10.33 nmol and 27.7%, respectively. The EC50 in the data set with Aorta [2] came out at 900 nM. For the same molecule, the concentration for half-maximal inhibition (IC50) in [14] amounted to 209000 nM.

For `CCCCNC(=O)NS(=O)(=O)c1ccc(OCC(CO[N+](=O)[O-])O[N+](=O)[O-])cc1` (stereo not drawn), the outcome in the data set on INS-1E [11] and in the data set with liver (rat) was Active. In addition, the Activity entry is “Dose-dependent effect” in the data set with Aorta [1]; 5.65 nmol in data set [4]; 4.3% in [5]; 2.6% in data set [8]; 4.85% in data set [9]. The 50% effective concentration (EC50) amounted to 900 nM in the data set on Aorta [1] and 61000 nM in the data set with Aorta [2]. For the same molecule, the inhibition at 300 µM in [7] was determined as 5.6%.

Regarding `N#Cc1c(COc2ccccc2)no[n+]1[O-]`, the outcome in the data set with INS-1E [12] was inactive.

Consider `O=S(=O)(c1ccccc1)c1c(Oc2ccccc2)no[n+]1[O-]`, for which the result in the data set with INS-1E [12] was inactive.

On to `CCCCNC(=O)NS(=O)(=O)c1ccc(C)cc1` [TOLBUTAMIDE], for which the result in the data set on INS-1E [11] was Active. Further, the Activity result with Aorta [1] is “Dose-dependent effect”; in data set [3], 2.22%; in data set [4], 3.2 nmol; in data set [6], 5.45%; in [8], 2.76%; in data set [9] it was 4.98%. Besides, in data set [10], the Activity was 2.97%. In addition, the result in the data set with Aorta [2] was inactive. Also, in data set [7], the inhibition at 300 µM amounted to 6.4%.

`[O-][n+]1onc(COc2ccccc2)c1-c1ccccc1`: the outcome in the data set with INS-1E [12] was inactive.

By EC50 is commonly meant the concentration at which the effect is half-maximal. As a reminder, the inhibition is the relative decrease from the control value, in per cent. The IC50 is the concentration that gives 50% inhibition.
